Assay results: ChEMBL document CHEMBL2157892, “Modifications around the hydroxamic acid chelating group of fosmidomycin, an inhibitor of the metalloenzyme 1-deoxyxylulose 5-phosphate reductoisomerase (DXR)” (Bioorg Med Chem Lett, 2012)
The source made the active and inactive calls. The calls are words filed in the database; no cut-off is given here.

Columns and labels:
[1] = tested on: Escherichia coli; experiment: Ratio of IC50 for Escherichia coli recombinant His6-tagged DXR without preincubation to IC50 for Escherichia coli recombinant His6-tagged DXR with preincubation
[2] = Inhibition of Escherichia coli recombinant His6-tagged DXR expressed in Escherichia coli XL-1 blue using DXP as substrate incubated for 2 mins prior to substrate addition measured after 5 mins by spectrophotometric analysis
Outline: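 His-tagged E. coli DXR, assayed at pH 7.5. Inhibitor was pre-incubated with enzyme and NADPH for 2 min at 37 °C, then DXP was added to start the reaction. Activity was read as NADPH consumption at 340 nm on a UV–visible spectrophotometer, and IC50 was derived from it.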

[3] = Inhibition of Escherichia coli recombinant His6-tagged DXR expressed in Escherichia coli XL-1 blue using DXP as substrate after 5 mins by spectrophotometric analysis
Outline: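 Recombinant His-tagged E. coli DXR. DXP-to-MEP conversion followed as NADPH consumption at 340 nm by UV–visible spectrophotometry, assay pH 7.5. Enzyme, NADPH and inhibitor were not pre-incubated; the reaction was started by adding DXP. IC50 derived from the rate data.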

[4] = tested on: Escherichia coli; experiment: Inhibition of Escherichia coli recombinant His6-tagged DXR expressed in Escherichia coli XL-1 blue using DXP as substrate at 1000 uM after 5 mins by spectrophotometric analysis
[5] = tested on: Escherichia coli; experiment: Inhibition of Escherichia coli recombinant His6-tagged DXR expressed in Escherichia coli XL-1 blue using DXP as substrate at 1000 uM incubated for 2 mins prior to substrate addition measured after 5 mins by spectrophotometric analysis
[6] = Drug degradation assessed as carbon disulfide production at pH 7.5; assay type: physicochemical; details: buffer

Compound | Ratio IC50 [1] | IC50 [2] | IC50 [3] | inhibition [4] | inhibition [5] | Drug degradation [6]
CN(O)C(=O)CCCP(=O)(O)O | 10 | 0.048 µM | 0.5 µM | – | – | –
CSC(=S)NCCP(=O)(O)O | – | 2700 µM | 2800 µM | – | – | –
CSC(=S)N(C)CCCP(=O)(O)O | – | – | – | inactive | inactive | –
CONC(=O)CCCP(=O)(O)O | – | 930 µM | 11500 µM | – | – | –
O=P(O)(O)CCc1cccc(O)c1O | – | 1200 µM | 2000 µM | – | – | –
NNC(=O)CCCP(=O)(O)O | – | 1000 µM | 1800 µM | – | – | –
CN(CCCP(=O)([O-])O)C(=S)[S-].[Na+].[Na+] | – | – | – | inactive | inactive | Active
CON(C)C(=O)CCCP(=O)(O)O | – | 3800 µM | 6900 µM | – | – | –
O=P(O)(O)CCCc1cccc(O)c1O | – | – | – | inactive | inactive | –
CN(CCP(=O)([O-])O)C(=S)[S-].[Na+].[Na+] | – | – | – | inactive | inactive | Active
O=CN(O)CCCP(=O)(O)O [FOSMIDOMYCIN] | 8 | 0.032 µM | 0.25 µM | – | – | –
